For assay [1], the species on record is Mus musculus. As to the kind of experiment: Antioxidant activity in Swiss albino mouse assessed as reduced glutathione level measured per mg of tissue after 7 days. It is filed as functional. In short, it runs like this:
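Male Swiss albino mice (24 ± 2 g) given compound orally in 0.1 ml double-distilled water daily for 7 days; controls got water. Perfused liver homogenized 10% w/v in tris-KCl pH 7.4, precipitated with 25% TCA, centrifuged. 0.1 ml supernatant mixed with 2 ml 0.6 mM DTNB and 0.9 ml […] pH 8.0; absorbance at 412 nm for GSH.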

Assay [2] in a line: Antioxidant activity assessed as ABTS radical scavenging activity after 1 min. It is filed as functional. In short, it runs like this:
(§1)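 ABTS radical cation made from 7 mM ABTS in deionized water plus potassium persulphate (2.45 mM), kept dark at room temperature 12–16 h, then diluted with ethanol to A734 0.700 ± 0.020. 1 ml of this added to 10 µl compound; absorbance at 734 nm read at 30 °C at 1–6 min after mixing. Triplicate determinations.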

Assay [3] in a line: Antioxidant activity assessed as ABTS radical scavenging activity after 4 mins. It is filed as functional. In short, it runs like this: as §1
For assay [4], the system named is Radical scavenging activity. Briefly: Antioxidant activity assessed as DPPH radical scavenging activity at 1 mg/ml. It is filed as functional. In short, it runs like this: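 Compound stock 1 mg/ml in methanol; 50 µl added to 5 ml 0.004% methanolic DPPH. Incubated 30 min in dark at room temperature, absorbance at 517 nm against blank. Percent inhibition calculated by formula; triplicate.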
(The DPPH test is a chemical assay of radical scavenging.)

A short description of assay [5]: Antioxidant activity assessed as ABTS radical scavenging activity after 2 mins. It is filed as functional. In short, it runs like this:
as §1

Assay [6] is described as follows: Antioxidant activity assessed as ABTS radical scavenging activity after 6 mins. It is filed as functional. In short, it runs like this:
as §1

For assay [7], the species on record is Mus musculus. As to the kind of experiment: Antioxidant activity in Swiss albino mouse assessed as lipid peroxidation level measured per mg of tissue after 7 days. It is filed as functional, organism-based. In short, it runs like this: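 Male random-bred Swiss albino mice (24 ± 2 g) dosed orally once daily for 7 days with compound in 0.1 ml double-distilled water; controls water only. Liver perfused with cold 0.9% NaCl, homogenized 10% w/v in tris-KCl pH 7.4. TBARS: sample with tris-KCl, 30% TCA, 52 mM TBA, 25 min at 80 °C, centrifuged; supernatant read at 531.8 nm, expressed as malondialdehyde per mg protein.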

Structures are written as SMILES.

In the case of `Cc1ccc2[nH]c(=O)c3c(c2c1)Nc1ccc(Br)cc1S3`, the results for the Activity in the assay listed under Mus musculus [1] and in the assay listed under Mus musculus [7] were 5 nmol and 6.42 nmol, respectively. The deltaA in assay [2] came to 0.412; in assay [3], 0.406; in assay [5], 0.406; in assay [6] it was 0.406. Besides, the inhibition in assay [4] turned out to be 13.7%.
Turning to `Cc1ccc2[nH]c(=O)c3c(c2c1)Nc1c(C)cccc1S3`, the Activity in the assay filed under Mus musculus [1] is 4.5 nmol; in the assay listed under Mus musculus [7] it was 6.69 nmol. For the same compound, the deltaA in assay [2] is 0.56; in assay [3], 0.52; in assay [5] it was 0.52; in assay [6], 0.52. Also, the inhibition in assay [4] was found to be 8.33%.
In the case of `COc1cccc2c3c(c(=O)[nH]c12)Sc1cc(Br)ccc1N3`, the Activity in the assay filed under Mus musculus [1] is 5.01 nmol; in the assay listed under Mus musculus [7], 6.51 nmol. Moreover, the deltaA in assay [2] is 0.141; in assay [3], 0.098; in assay [5], 0.098; in assay [6], 0.095. Besides, in assay [4], the inhibition came to 53.8%.
As to `Cc1cccc2c1Nc1c(c(=O)[nH]c3c(C)cccc13)S2`, the Activity in the assay filed under Mus musculus [1] was found to be 4.51 nmol; in the assay filed under Mus musculus [7] it was 6.72 nmol. Also, the deltaA worked out at 0.62 in assay [2], 0.61 in assay [3], 0.61 in assay [5] and 0.61 in assay [6]. The inhibition in assay [4] is 2.71%.
`Cc1ccc2[nH]c(=O)c3c(c2c1)Nc1c(cccc1C(F)(F)F)S3`: the Activity was 4.9 nmol in the assay listed under Mus musculus [1] and 6.53 nmol in the assay listed under Mus musculus [7]. The deltaA in assay [2] was found to be 0.328; in assay [3], 0.318; in assay [5], 0.318; in assay [6], 0.318. In assay [4], the inhibition is 22.4%.
For `COc1cccc2c1Nc1c(c(=O)[nH]c3c(OC)cccc13)S2`, the Activity in the assay listed under Mus musculus [1] amounted to 4.8 nmol; in the assay listed under Mus musculus [7], 6.81 nmol. Further, the deltaA in assay [2] is 0.055; in assay [3] it was 0.052; in assay [5], 0.052; in assay [6], 0.052. For the same compound, the inhibition in assay [4] worked out at 54.3%.

As usually defined, the inhibition is the percentage by which the read-out fell short of the control.

The record behind these values is ChEMBL document CHEMBL1250484, “Synthesis and antioxidant activity of quinolinobenzothiazinones” (2010).
